Assay results as given in the RNAGym collection of RNA variant scans (doi:10.1002/anie.201605470).

B1: Osa-1-4 twister ribozyme (parent)
chain: CCGCCUAACACUGCCAAUGCCGGUCCCAAGCCCGGAUAAAAGUGGAGGGGGCGG

Variants of: B1
Assay: self-cleavage, relative activity (ratio to wild type); higher = more cleavage; co-transcriptional
Method in brief: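 In vitro transcription at 37 °C for 2 h allowed the twister ribozyme to cleave itself as it was made. Its 54-nucleotide Oryza sativa template had been synthesised with 97 % wild-type base and 1 % of each other base at the 48 positions downstream of the cleavage site. A template-switching oligonucleotide was used for reverse transcription, followed by PCR amplification and deep sequencing. Whether reads carried upstream sequence set the cleavage status, and relative activity is the fraction cleaved normalised to wild type.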

Variant | self-cleavage
A8C G19A | 0.07
A8C G19C | 0.08
A8C G19U | 0.06
A8C G50A | 0.06
A8C G50U | 0.08
A8C G50C | 0.08
A8C C14A | 0.04
A8C C14U | 0.05
A8C C14G | 0.03
A8C G22C | 0.03
A8C G22A | 0.09
A8C G22U | 0.07
A8C G47U | 0.04
A8C G47A | 0.04
A8C G47C | 0.03
A8G G48C | 0.05
A8G G48A | 0.06
A8G G48U | 0.04
A8U C33G | 0.04
A8U C33A | 0.05
A8U C33U | 0.09
A8G G30A | 0.06
A8G G30U | 0.04
A8G G30C | 0.07

Variant | self-cleavage
A8C U12G | 0.16
A8C U12A | 0.06
A8C U12C | 0.07
A8C C9U | 0.01
A8C C9G | 0.05
A8C C9A | 0.1
A8C G30C | 0.03
A8C G30A | 0.01
A8C G30U | 0.01
A7U C52U | 0.1
A7U C52G | 0.12
A7U C52A | 0.12
A7U G54A | 0.07
A7U G54U | 0.11
A7U G54C | 0.06
A8G G42C | 0.12
A8G G42A | 0.14
A8G G42U | 0.04
A8G G19C | 0.07
A8G G19U | 0.1
A8G G19A | 0.15
A8G C31G | 0.08
A8G C31U | 0.1
A8G C31A | 0.03

Variant | self-cleavage
A8C C31A | 0.01
A8C C31G | 0.02
A8C C31U | 0.05
A8C C27G | 0.03
A8C C27U | 0.04
A8C C27A | 0.13
A8G C11U | 0.19
A8G C11G | 0.17
A8G C11A | 0.15
A7U C33G | 0.03
A7U C33A | 0.03
A7U C33U | 0.08
A8G C25A | 0.08
A8G C25G | 0.08
A8G C25U | 0.16
A8C G54U | 0.11
A8C G54A | 0.09
A8C G54C | 0.06
A7U G30U | 0.02
A7U G30C | 0.02
A7U G30A | 0.06
A7U C31G | 0.06
A7U C31U | 0.05
A7U C31A | 0.01

Variant | self-cleavage
A8G G23U | 0.06
A8G G23C | 0.05
A8G G23A | 0.13
A8U C9G | 0.11
A8U C9U | 0.09
A8U C9A | 0.09
A8C G23A | 0.08
A8C G23U | 0.07
A8C G23C | 0.02
A8C C11U | 0.09
A8C C11G | 0.06
A8C C11A | 0.1
A7U G45A | 0.05
A7U G45C | 0.04
A7U G45U | 0.02
A8C U24G | 0.01
A8C U24A | 0.03
A8C U24C | 0.08
A8C G48C | 0.02
A8C G48A | 0.02
A8C G48U | 0.03
A8C U37G | 0.1
A8C U37C | 0.07
A8C U37A | 0.06

Variant | self-cleavage
A8G C15A | 0.12
A8G C15G | 0.29
A8G C15U | 0.13
A8C C21G | 0.05
A8C C21A | 0.09
A8C C21U | 0.06
A8G U18G | 0.49
A8G U18A | 0.57
A8G U18C | 0.39
A7U G23C | 0.03
A7U G23A | 0.06
A7U G23U | 0.03
A8G C9U | 0.1
A8G C9A | 0.13
A8G C9G | 0.2
A7U G48C | 0.03
A7U G48U | 0.01
A7U G48A | 0.02
A8G G51C | 0.08
A8G G51A | 0.22
A8G G51U | 0.11
A8C G44A | 0.07
A8C G44C | 0.07
A8C G44U | 0.08

Variant | self-cleavage
A8G C21G | 0.09
A8G C21A | 0.14
A8G C21U | 0.38
A8C G13A | 0.03
A8C G13U | 0.01
A8C G13C | 0.07
A8C G42C | 0.04
A8C G42A | 0.06
A8C G42U | 0.04
A8G | 0.71
A8U | 0.49
A8C | 0.07
A7U G53U | 0.05
A7U G53A | 0.08
A7U G53C | 0.03
A8G C27U | 0.11
A8G C27G | 0.11
A8G C27A | 0.14
A8G G54U | 0.32
A8G G54A | 0.27
A8G G54C | 0.21
A7U U12G | 0.06
A7U U12C | 0.1
A7U U12A | 0.09

Variant | self-cleavage
A8G G22U | 0.15
A8G G22A | 0.2
A8G G22C | 0.07
A8C G51A | 0.06
A8C G51U | 0.05
A8C G51C | 0.03
A7U U18A | 0.11
A7U U18G | 0.11
A7U U18C | 0.08
A8C G45A | 0.04
A8C G45U | 0.04
A8C G45C | 0.02
A8C C32G | 0.03
A8C C32U | 0.02
A8C C32A | 0.04
A8C G53C | 0.02
A8C G53A | 0.07
A8C G53U | 0.06
A7U G42U | 0.03
A7U G42C | 0.05
A7U G42A | 0.09
A8C G49U | 0.03
A8C G49A | 0.02
